Laboratory results as given in ChEMBL document CHEMBL3860041, “Synthesis, biological evaluation and molecular modeling study of some new methoxylated 2-benzylthio-quinazoline-4(3H)-ones as nonclassical antifolates” (Bioorg Med Chem Lett, 2016).

Tests used:
Format in all cases: functional
[1] = Growth inhibition of human K562 cells at 10 uM after 48 hrs by SRB assay relative to control; details: K562, 48 h, read-out: GI
Outline: (§1)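 NCI 60-cell-line panel, nine tumor subpanels; compounds tested at a single dose of 10 μM in the primary screen.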

[2] = Growth inhibition of human MOLT4 cells at 10 uM after 48 hrs by SRB assay relative to control; details: MOLT-4, 48 h, read-out: GI; outline: as §1
[3] = Growth inhibition of human RPMI8226 cells at 10 uM after 48 hrs by SRB assay relative to control; details: RPMI-8226, 48 h, read-out: GI; outline: as §1
[4] = Growth inhibition of human A549 cells at 10 uM after 48 hrs by SRB assay relative to control; details: A549, 48 h, read-out: GI; outline: as §1
[5] = Growth inhibition of human NCI-322M cells at 10 uM after 48 hrs by SRB assay relative to control; details: read-out: GI; outline: as §1
[6] = Growth inhibition of human NCI-H460 cells at 10 uM after 48 hrs by SRB assay relative to control; details: NCI-H460, 48 h, read-out: GI; outline: as §1
[7] = Growth inhibition of human COLO205 cells at 10 uM after 48 hrs by SRB assay relative to control; details: COLO 205, 48 h, read-out: GI; outline: as §1
[8] = Growth inhibition of human HCC2998 cells at 10 uM after 48 hrs by SRB assay relative to control; details: HCC 2998, 48 h, read-out: GI; outline: as §1
[9] = Growth inhibition of human HCT116 cells at 10 uM after 48 hrs by SRB assay relative to control; details: HCT-116, 48 h, read-out: GI; outline: as §1
[10] = Growth inhibition of human HCT15 cells at 10 uM after 48 hrs by SRB assay relative to control; details: HCT-15, 48 h, read-out: GI; outline: as §1
[11] = Growth inhibition of human HT-29 cells at 10 uM after 48 hrs by SRB assay relative to control; details: HT-29, 48 h, read-out: GI; outline: as §1
[12] = Growth inhibition of human U251 cells at 10 uM after 48 hrs by SRB assay relative to control; details: U-251, 48 h, read-out: GI
Outline: (§2)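 Primary screen across the full NCI 60 human tumour cell line panel, which covers nine tumour subpanels. A single dose of 10 μM was applied to each line, and growth was recorded for each cell line.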

[13] = Growth inhibition of human LOXIMVI cells at 10 uM after 48 hrs by SRB assay relative to control; details: LOX IMVI, read-out: GI; outline: as §1
[14] = Growth inhibition of human MALME-3M cells at 10 uM after 48 hrs by SRB assay relative to control; details: read-out: GI; outline: as §1
[15] = Growth inhibition of human SK-MEL-28 cells at 10 uM after 48 hrs by SRB assay relative to control; details: SK-MEL-28, 48 h, read-out: GI; outline: as §2
[16] = Growth inhibition of human UACC62 cells at 10 uM after 48 hrs by SRB assay relative to control; details: UACC-62, 48 h, read-out: GI; outline: as §2
[17] = Growth inhibition of human IGROV1 cells at 10 uM after 48 hrs by SRB assay relative to control; details: IGROV-1, 48 h, read-out: GI; outline: as §1
[18] = Growth inhibition of human OVCAR4 cells at 10 uM after 48 hrs by SRB assay relative to control; details: OVCAR-4, 48 h, read-out: GI; outline: as §1
[19] = Growth inhibition of human OVCAR5 cells at 10 uM after 48 hrs by SRB assay relative to control; details: OVCAR-5, 48 h, read-out: GI; outline: as §1
[20] = Growth inhibition of human OVCAR8 cells at 10 uM after 48 hrs by SRB assay relative to control; details: OVCAR-8, 48 h, read-out: GI; outline: as §1
[21] = Growth inhibition of human 786-0 cells at 10 uM after 48 hrs by SRB assay relative to control; details: 786-0, 48 h, read-out: GI; outline: as §1
[22] = Growth inhibition of human ACHN cells at 10 uM after 48 hrs by SRB assay relative to control; details: read-out: GI; outline: as §1
[23] = Growth inhibition of human SN12C cells at 10 uM after 48 hrs by SRB assay relative to control; details: read-out: GI; outline: as §2
[24] = Growth inhibition of human UO31 cells at 10 uM after 48 hrs by SRB assay relative to control; details: UO-31, 48 h, read-out: GI; outline: as §2
[25] = Growth inhibition of human Hs 578T cells at 10 uM after 48 hrs by SRB assay relative to control; details: read-out: GI; outline: as §1
[26] = Growth inhibition of human T47D cells at 10 uM after 48 hrs by SRB assay relative to control; details: read-out: GI; outline: as §2
[27] = test system: Cancer cell lines; assay: Potency index, ratio of 5-fluorouracil GI50 to compound GI50 for human prostate cancer cells
Outline: (§3)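 GI50 for each cell line came from NCI panel testing over a 5-log dose range, with 5-fluorouracil tested alongside as the reference drug. The index relates the 5-fluorouracil GI50 to the compound GI50 within each tumour subpanel.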

[28] = test system: Cancer cell lines; assay: Potency index, ratio of 5-fluorouracil GI50 to compound GI50 for human colon cancer cells; outline: as §3
[29] = test system: Cancer cell lines; assay: Potency index, ratio of 5-fluorouracil GI50 to compound GI50 for human non-small cell lung cancer cells; outline: as §3
[30] = Growth inhibition of human non-small cell lung cancer cells after 48 hrs by SRB assay; details: Cancer cell lines
Outline: (§4)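 Follow-up NCI panel testing over a 5-log dose range for each cell line. GI50, TGI and LC50 were monitored, with 5-fluorouracil run as the positive control. Values are grouped by tumour subpanel.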

[31] = Growth inhibition of human colon cancer cells after 48 hrs by SRB assay; details: Cancer cell lines; outline: as §4
[32] = Growth inhibition of human melanoma cells after 48 hrs by SRB assay; details: Melanoma cell; outline: as §4
[33] = Growth inhibition of human prostate cancer cells after 48 hrs by SRB assay; details: Cancer cell lines; outline: as §4
[34] = Growth inhibition of human breast cancer cells after 48 hrs by SRB assay; details: Cancer cell lines; outline: as §4
[35] = Growth inhibition of human SF539 cells at 10 uM after 48 hrs by SRB assay relative to control; details: SF-539, 48 h, read-out: GI; outline: as §1
[36] = Growth inhibition of human SK-MEL-2 cells at 10 uM after 48 hrs by SRB assay relative to control; details: SK-MEL-2, 48 h, read-out: GI; outline: as §2
[37] = Growth inhibition of human SK-MEL-5 cells at 10 uM after 48 hrs by SRB assay relative to control; details: SK-MEL-5, 48 h, read-out: GI; outline: as §2

COc1cc2nc(SCc3cc(OC)c(OC)c(OC)c3)n(Cc3ccccc3)c(=O)c2cc1OC
inhibition of growth at 10 µM [1]: 89.8%
inhibition of growth at 10 µM [2]: 83.3%
inhibition of growth at 10 µM [3]: 45.3%
inhibition of growth at 10 µM [4]: 63.2%
inhibition of growth at 10 µM [5]: 54.6%
inhibition of growth at 10 µM [6]: 77.7%
inhibition of growth at 10 µM [7]: 92.6%
inhibition of growth at 10 µM [8]: 59.2%
inhibition of growth at 10 µM [9]: 85.4%
inhibition of growth at 10 µM [10]: 79.9%
inhibition of growth at 10 µM [11]: 89.4%
inhibition of growth at 10 µM [12]: 71%
inhibition of growth at 10 µM [13]: 62.3%
inhibition of growth at 10 µM [14]: 78.1%
inhibition of growth at 10 µM [15]: 60.8%
inhibition of growth at 10 µM [16]: 76.6%
inhibition of growth at 10 µM [17]: 60.8%
inhibition of growth at 10 µM [18]: 55.8%
inhibition of growth at 10 µM [19]: 46.3%
inhibition of growth at 10 µM [20]: < 10%
inhibition of growth at 10 µM [21]: 63.3%
inhibition of growth at 10 µM [22]: 60.8%
inhibition of growth at 10 µM [23]: 58.8%
inhibition of growth at 10 µM [24]: 65.3%
inhibition of growth at 10 µM [25]: 73.3%
inhibition of growth at 10 µM [26]: 64.1%
RatioGI50 [27]: 2 - 10
RatioGI50 [28]: 2 - 10
RatioGI50 [29]: 2 - 10
GI50 [30]: 3.6 µM
LC50 (concentration killing 50% of cells) [30]: 94.5 µM
TGI [30]: 63.1 µM
GI50 [31]: 2.2 µM
LC50 [31]: > 100 µM
TGI [31]: 87.8 µM
GI50 [32]: 2.6 µM
LC50 [32]: 78.7 µM
TGI [32]: 45.9 µM
GI50 [33]: 4 µM
LC50 (concentration killing 50% of cells) [33]: > 100 µM
TGI [33]: > 100 µM
GI50 [34]: 2.5 µM
LC50 [34]: 99.3 µM
TGI [34]: 47.4 µM

COc1ccc(-n2c(SCc3cc(OC)c(OC)c(OC)c3)nc3ccc(C)cc3c2=O)c(OC)c1
inhibition of growth at 10 µM [1]: 85.6%
inhibition of growth at 10 µM [2]: 88.7%
inhibition of growth at 10 µM [4]: 81.1%
inhibition of growth at 10 µM [5]: 72%
inhibition of growth at 10 µM [6]: 95.4%
inhibition of growth at 10 µM [8]: 54.5%
inhibition of growth at 10 µM [9]: 81.9%
inhibition of growth at 10 µM [10]: 76.4%
inhibition of growth at 10 µM [11]: 88.8%
inhibition of growth at 10 µM [35]: 80%
inhibition of growth at 10 µM [12]: 75.2%
inhibition of growth at 10 µM [13]: 68.4%
inhibition of growth at 10 µM [14]: 74.5%
inhibition of growth at 10 µM [36]: < 10%
inhibition of growth at 10 µM [15]: 59.2%
inhibition of growth at 10 µM [37]: 82.4%
inhibition of growth at 10 µM [16]: 75.6%
inhibition of growth at 10 µM [17]: 64.3%
inhibition of growth at 10 µM [18]: 42.6%
inhibition of growth at 10 µM [19]: 56.8%
inhibition of growth at 10 µM [20]: 54.5%
inhibition of growth at 10 µM [21]: 70.4%
inhibition of growth at 10 µM [22]: 55.1%
inhibition of growth at 10 µM [23]: 54.8%
inhibition of growth at 10 µM [24]: 81.8%
inhibition of growth at 10 µM [25]: 93.3%
inhibition of growth at 10 µM [26]: 66.9%
RatioGI50 [27]: 2 - 10
RatioGI50 [28]: 2 - 10
RatioGI50 [29]: 2 - 10
GI50 [30]: 17.7 µM
LC50 (concentration killing 50% of cells) [30]: > 100 µM
TGI [30]: 96.5 µM
GI50 [31]: 4.4 µM
LC50 [31]: > 100 µM
TGI [31]: 87.4 µM
GI50 [32]: 4.2 µM
LC50 [32]: 89.9 µM
TGI [32]: 77.4 µM
GI50 [33]: 3.7 µM
LC50 (concentration killing 50% of cells) [33]: > 100 µM
TGI [33]: > 100 µM
GI50 [34]: 4.1 µM
LC50 [34]: > 100 µM
TGI [34]: 84.9 µM
